According to article PMC10646973 (Biochemistry, 2023):

Key:
[1] = tested on: protein arginine and protein lysine methyltransferases (PRMTs and PKMTs) in HT-29 colorectal cells; assay: Protein methylation marks; format: cell-based; details: HT-29 cells, 6 days, positive control
Outline: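 HT-29 colorectal cells were exposed to the test compound for 6 days. Soluble protein was then extracted and immunoblotted for symmetric dimethylarginine, asymmetric dimethylarginine and trimethyl-lysine marks. The SDMA positive control was a PRMT5-specific inhibitor, and the ADMA positive control was a type I PRMT (PRMT1/4) inhibitor.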

PNMT = details: read-out: apparent IC50; cited from earlier work

Structure (SMILES): CC(=O)N1CCC(Nc2cc(C(=O)NC[C@H](O)CN3CCc4ccccc4C3)ncn2)CC1 [GSK3326595, reference compound]
- SDMA (Western blot) [1]: no band corresponding to SDMA

Structure (SMILES): NC(=O)c1cccc(C#CCN(CC[C@H](N)C(=O)O)C[C@H]2O[C@@H](n3cnc4c(N)ncnc43)[C@H](O)[C@@H]2O)c1 [LL320]
- IC50 (PNMT): > 100 µM

Structure (SMILES): CC(C)Oc1ccc(-c2c[nH]cc2CN(C)CCN)cc1 [MS023, reference compound]
- ADMA (Western blot) [1]: no evidence of ADMA
